Drawing on ChEMBL document CHEMBL3091382, “The chemical synthesis and cytotoxicity of new sulfur analogues of 2-methoxy-lysophosphatidylcholine” (Bioorg Med Chem Lett, 2013), this text covers Activity and viability for 15 molecules.

The structures appear in SMILES notation.

Data set [1] is described as follows: Cytotoxicity against mouse betaTC3 cells assessed as cellular membrane damage at 10 uM after 24 hrs by LDH release assay. The format is cell-based. To be noted: beta-tc3, 24 h. In a few lines:
(§1)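 βTC-3 insulinoma cells seeded at 10,000 per well and cultured 24 or 48 h, then exposed to compound for 24 h. LDH in the medium measured as a marker of membrane damage. Release expressed as percentage of that from cells given methanol alone. Mean ± SD, n = 4; significance taken at p < 0.05.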
In general terms: LDH leaks from cells whose membrane has failed.

Data set [2] is described as follows: Cytotoxicity against mouse betaTC3 cells assessed as cellular membrane damage at 25 uM after 24 hrs by LDH release assay. The class given is cell-based. Conditions: beta-tc3, 24 h. In a few lines:
as §1

Data set [3] in a line: Cytotoxicity against mouse betaTC3 cells assessed as cell viability at 10 uM after 48 hrs by MTT assay relative to control. Conditions: read-out: Activity. The format is cell-based, Beta-TC3. The method, boiled down: (§2)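 βTC-3 insulinoma cells seeded at 10,000 per well and cultured 24 and 48 h before exposure to natural LPC species or 2-methoxy sulfur analogues at 10 or 25 µM. Incubation for 24 or 48 h. Viability measured by MTT colorimetric assay and expressed as % of untreated cells, mean ± SD of four independent experimental repeats.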
(Formazan colour is commonly taken as a measure of viable cells.)

Data set [4] in a line: Cytotoxicity against mouse betaTC3 cells assessed as cell viability at 10 uM after 24 hrs by MTT assay relative to control. The format is cell-based, Beta-TC3. To be noted: read-out: Activity. In a few lines: as §2
Data set [5] is described as follows: Cytotoxicity against mouse betaTC3 cells assessed as cell viability at 25 uM after 48 hrs by MTT assay relative to control. The format is cell-based, Beta-TC3. To be noted: read-out: Activity. In a few lines: as §2
A short description of data set [6]: Cytotoxicity against mouse betaTC3 cells assessed as cell viability at 25 uM after 24 hrs by MTT assay relative to control. The format is cell-based, Beta-TC3. Conditions: read-out: Activity. In a few lines:
as §2

On to `CCCCCCCCCCCCCCCC(=O)OC[C@@H](O)COP(=O)([O-])OCC[N+](C)(C)C`, for which the Activity result in data set [1] was “Toxic”; in data set [2], 16.8%. The viability at 48 h, 10 µM in data set [3] came out at 59.8%. Further, the viability at 24 h, 10 µM in data set [4] came out at 73.1%. Besides, the viability at 48 h, 25 µM in data set [5] came to 20.1%. Further, the viability at 24 h, 25 µM in data set [6] is 29.7%.

`CCCCCCCCCCCCCCCCCC(=O)OC[C@@H](O)COP(=O)([O-])OCC[N+](C)(C)C`: the Activity result in data set [1] was “Toxic”. For the same molecule, in data set [3], the viability at 48 h, 10 µM turned out to be 59.3%. Moreover, the viability at 24 h, 10 µM in data set [4] was found to be 88.8%. The viability at 48 h, 25 µM in data set [5] turned out to be 29.5%. Further, in data set [6], the viability at 24 h, 25 µM amounted to 38.7%.

`CCCCCCCC/C=C\CCCCCCCC(=O)OC[C@@H](O)COP(=O)([O-])OCC[N+](C)(C)C`: the Activity in data set [2] is reported as 9.04%. In addition, in data set [3], the viability at 48 h, 10 µM turned out to be 93.4%. Besides, the viability at 24 h, 10 µM in data set [4] stood at 130%. Moreover, in data set [5], the viability at 48 h, 25 µM was 68.5%. Moreover, the viability at 24 h, 25 µM in data set [6] is 81.1%.

As to `CCCCCCCCCCCCCC(=O)OCC(COP(=O)([S-])OCC[N+](C)(C)C)OC` (mixture of isomers), the viability at 48 h, 10 µM in data set [3] stood at 101%. Also, the viability at 24 h, 10 µM in data set [4] came to 112%. For the same molecule, in data set [5], the viability at 48 h, 25 µM worked out at 41.1%. Also, the viability at 24 h, 25 µM in data set [6] came out at 73.7%.

`CCCCCCCCCCCCCCCCCC(=O)OCC(COP(=O)([S-])OCC[N+](C)(C)C)OC` (mixture of isomers): the viability at 48 h, 10 µM in data set [3] is 61.4%. Also, the viability at 24 h, 10 µM in data set [4] was found to be 90.3%. In addition, in data set [5], the viability at 48 h, 25 µM was 50.9%. Also, the viability at 24 h, 25 µM in data set [6] stood at 82.9%.

Take `CCCCCCCCCCCC(=O)OCC(COP(=O)([S-])OCC[N+](C)(C)C)OC` (racemic): the viability at 48 h, 10 µM in data set [3] stood at 106%. Besides, the viability at 24 h, 10 µM in data set [4] worked out at 90.2%. For the same molecule, the viability at 48 h, 25 µM in data set [5] came out at 71.1%. Further, in data set [6], the viability at 24 h, 25 µM was determined as 90.7%.

As to `CCCCCCCCCCCCCCCC(=O)OCC(COP(=O)([S-])OCC[N+](C)(C)C)OC` (racemic), the viability at 48 h, 10 µM in data set [3] stood at 87.7%. Also, in data set [4], the viability at 24 h, 10 µM amounted to 105%. For the same molecule, the viability at 48 h, 25 µM in data set [5] stood at 44.2%. The viability at 24 h, 25 µM in data set [6] came out at 60.4%.

For `CCCCCCCC/C=C\CCCCCCCC(=O)OCC(COP(=O)([S-])OCC[N+](C)(C)C)OC` (racemic), the viability at 48 h, 10 µM in data set [3] stood at 92.4%. Further, the viability at 24 h, 10 µM in data set [4] was found to be 121%. Further, the viability at 48 h, 25 µM in data set [5] was 133%. In addition, the viability at 24 h, 25 µM in data set [6] was 144%.

`CCCCCCCCCCCC(=O)OCC(COP(=S)([S-])OCC[N+](C)(C)C)OC` (racemic): in data set [3], the viability at 48 h, 10 µM amounted to 98.2%. In addition, the viability at 24 h, 10 µM in data set [4] amounted to 87.1%. The viability at 48 h, 25 µM in data set [5] was 41.8%. The viability at 24 h, 25 µM in data set [6] was determined as 83.7%.

For `CCCCCCCCCCCCCC(=O)OCC(COP(=S)([S-])OCC[N+](C)(C)C)OC` (racemic), the viability at 48 h, 10 µM in data set [3] was determined as 87.9%. Further, in data set [4], the viability at 24 h, 10 µM was determined as 104%. Besides, in data set [5], the viability at 48 h, 25 µM is 35.8%. Moreover, the viability at 24 h, 25 µM in data set [6] worked out at 64.7%.

In the case of `CCCCCCCCCCCCCCCC(=O)OCC(COP(=S)([S-])OCC[N+](C)(C)C)OC` (racemic), in data set [3], the viability at 48 h, 10 µM amounted to 100%. The viability at 24 h, 10 µM in data set [4] was found to be 112%. Further, the viability at 48 h, 25 µM in data set [5] was 37.4%. For the same molecule, the viability at 24 h, 25 µM in data set [6] amounted to 58.7%.

For the molecule `CCCCCCCCCCCCCCCCCC(=O)OCC(COP(=S)([S-])OCC[N+](C)(C)C)OC` (racemic), the viability at 48 h, 10 µM in data set [3] was found to be 96.8%. Moreover, in data set [4], the viability at 24 h, 10 µM was found to be 85.8%. Further, the viability at 48 h, 25 µM in data set [5] was 38.9%. Moreover, the viability at 24 h, 25 µM in data set [6] came out at 63.1%.

As to `CCCCCCCC/C=C\CCCCCCCC(=O)OCC(COP(=S)([S-])OCC[N+](C)(C)C)OC` (racemic), the viability at 48 h, 10 µM in data set [3] was determined as 95.9%. Besides, the viability at 24 h, 10 µM in data set [4] was 90.5%. Besides, the viability at 48 h, 25 µM in data set [5] is 112%. In addition, the viability at 24 h, 25 µM in data set [6] was determined as 111%.

In the case of `CCCCCCCCCCCC(=O)OC[C@@H](O)COP(=O)([O-])OCC[N+](C)(C)C` [LYSOPHOSPHATIDYLCHOLINE], in data set [2], the Activity was 16.8%. The viability at 48 h, 10 µM in data set [3] came out at 86.1%. For the same molecule, the viability at 24 h, 10 µM in data set [4] stood at 106%. In addition, the viability at 48 h, 25 µM in data set [5] is 67.1%. The viability at 24 h, 25 µM in data set [6] came to 83%.

Take `CCCCCCCCCCCCCC(=O)OC[C@@H](O)COP(=O)([O-])OCC[N+](C)(C)C` [LYSOPHOSPHATIDYLCHOLINE]: the Activity result in data set [1] is listed as “Toxic”. The viability at 48 h, 10 µM in data set [3] was 53.1%. For the same molecule, the viability at 24 h, 10 µM in data set [4] came out at 75.5%. The viability at 48 h, 25 µM in data set [5] came to 7.5%. Also, in data set [6], the viability at 24 h, 25 µM stood at 26.3%.
